From ChEMBL document CHEMBL3244309, “Structure-activity relationships of aminoalkyl and -aryl glycosides having insulin-like activity” (1978)

How the values were obtained:
Format in all cases: functional
[1] = Insulin-like activity in albino CD rat fat cells assessed as stimulation of oxidation of [14C]glucose to 14CO2 at 100 ug/ml after 2 hrs by scintillation counting analysis relative to insulin
[2] = Insulin-like activity in albino CD rat fat cells assessed as stimulation of oxidation of [14C]glucose to 14CO2 at 50 ug/ml after 2 hrs by scintillation counting analysis relative to insulin
Rattus norvegicus [3] = test: In vivo insulin-like activity in rat omental adipose tissue assessed as stimulation of lipogenesis by measuring conversion of [14C]glucose to [14C]lipids at 500 mg/kg, ip after 2 hrs; settings: route intraperitoneal
Method in brief: (§1)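 Overnight-fasted female rats (140–150 g) given one ip injection of saccharide neutralized to pH 7.5 with 0.1 N HCl, together with [14C]glucose (2 μCi/rat), in physiological saline. Controls received the same solution without saccharide or insulin; insulin reference was 200 mU/kg. After 2 h, 14C incorporated per gram of tissue was measured: diaphragm glycogen and omental adipose total lipids. Mean of five animals, % above control.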

Rattus norvegicus [4] = test: In vivo insulin-like activity in rat diaphragm muscle assessed as stimulation of glycogenolysis by measuring conversion of [14C]glucose to [14C]glycogen at 500 mg/kg, ip after 2 hrs; settings: route intraperitoneal, in the assay text read “glycogenesis” for “glycogenolysis”; method in brief: as §1
[5] = Insulin-like activity in albino CD rat fat cells assessed as stimulation of oxidation of [14C]glucose to 14CO2 at 750 ug/ml after 2 hrs by scintillation counting analysis relative to insulin

Row | Compound | Activity [1] | further results
1 | NCCCCCCS[C@H]1O[C@H](CO[C@H]2O[C@H](CO)[C@@H](O)[C@H](O)[C@@H]2O)[C@@H](O)[C@H](O)[C@@H]1O | 21.6% | –
2 | NCCCCCCS[C@@H]1O[C@H](CO)[C@@H](O)[C@H](O)[C@H]1O | 43.8% | –
3 | NCc1ccc(CS[C@H]2O[C@H](CO)[C@@H](O)[C@H](O)[C@@H]2O)cc1 | 9.2% | –
4 | O=C([O-])CCCCCS[C@H]1O[C@H](CO)[C@@H](O)[C@H](O)[C@@H]1O.[Na+] | 0% | –
5 | NCCCCCCSC[C@@H](O)[C@@H](O)[C@H](O)[C@H](O)CO | – | Activity [2]: 0%
6 | CN(C)CCCCCCS[C@H]1O[C@H](CO)[C@@H](O)[C@H](O)[C@@H]1O | 0% | –
7 | NCCCCCCS[C@@H]1O[C@H](CO)[C@@H](O)[C@H](O)[C@@H]1O | 80% | Activity (Rattus norvegicus [3]): 86%; Activity (Rattus norvegicus [4]): 74%; Activity [2]: 109.7%
8 | NCCCCCCS[C@H]1O[C@H](CO)[C@@H](O)[C@H](O)[C@@H]1O | 40.8% | Activity [2]: 132.4%
9 | NCCCCCCS[C@H]1O[C@H](CO)[C@@H](O[C@H]2O[C@H](CO)[C@@H](O)[C@H](O)[C@@H]2O)[C@H](O)[C@@H]1O | 37.3% | –
10 | COC[C@H]1O[C@H](SCCCCCCN)[C@@H](O)[C@@H](O)[C@@H]1O | 37.5% | –
11 | NCCCCCCS[C@@H]1O[C@H](CO)[C@H](O)[C@H](O)[C@H]1O | 68.8% | –
12 | NCCCCCCSCC(O)CO (configuration not stated) | 6.9% | –
13 | NCCS[C@H]1O[C@H](CO)[C@@H](O)[C@H](O)[C@@H]1O | 0% | –
14 | Nc1ccc(O[C@H]2O[C@H](CO)[C@@H](O)[C@H](O)[C@@H]2O)cc1 | 2.9% | Activity [5]: 23.9%
15 | NCCCCCCS[C@H]1O[C@H](CO)[C@@H](OC(N)=O)[C@H](O)[C@@H]1O | 64.2% | –
16 | C[C@H]1O[C@H](SCCCCCCN)[C@@H](O)[C@@H](O)[C@@H]1O | 0% | –
17 | NCCCCCCO[C@@H]1O[C@H](CO)[C@@H](O)[C@H](O)[C@H]1O | 23.3% | –
18 | C[N+](C)(C)CCCCCCS[C@H]1O[C@H](CO)[C@@H](O)[C@H](O)[C@@H]1O.[I-] | 0% | –
19 | NCCCCCCC(=O)N[C@@H]1O[C@H](CO)[C@@H](O)[C@H](O)[C@@H]1O | 20.5% | –
20 | NCCCCCCS(=O)(=O)[C@H]1O[C@H](CO)[C@@H](O)[C@H](O)[C@@H]1O | 33.3% | –
21 | NC[C@H]1O[C@H](CO)[C@@H](O)[C@H](O)[C@@H]1O | 0% | –
22 | NCc1ccccc1O[C@H]1O[C@H](CO)[C@@H](O)[C@H](O)[C@@H]1O | 0% | –
23 | CSCCCCCCN | 24.8% | –
24 | NCCCCCCS[C@@H]1O[C@H](CO)[C@@H](O)[C@H](O)[C@@H]1O[C@H]1O[C@H](CO)[C@@H](O)[C@H](O)[C@@H]1O | 0% | –

Row | Compound | Activity [1] | further results
25 | NCCCCCCS[C@H]1O[C@H](COC(N)=O)[C@@H](O)[C@H](O)[C@@H]1O | 102.9% | –
26 | Nc1ccc(CS[C@H]2O[C@H](CO)[C@@H](O)[C@H](O)[C@@H]2O)cc1 | 0% | –
27 | NCCCCCCO[C@H]1O[C@H](CO)[C@@H](O)[C@H](O)[C@@H]1O | 23.3% | –
28 | NCCCCCCS[C@H]1O[C@H](CO)[C@@H](O)[C@H](O[C@H]2O[C@H](CO)[C@@H](O)[C@H](O)[C@@H]2O)[C@@H]1O | 15.7% | –
29 | NCCCCCCS[C@@H]1O[C@H](CO)[C@H](O)[C@@H](O)[C@@H]1O | 75.2% | –
30 | NCCCCCCSC1O[C@H]([C@H](O)CO)[C@H](O)[C@@H]1O (some centres not stated) | – | Activity [2]: 93.6%
31 | NCCCCCCC(=O)NCCCCCCS[C@H]1O[C@H](CO)[C@@H](O)[C@H](O)[C@@H]1O | 47.1% | –
32 | NCCCCCCS[C@H]1O[C@H](CO)[C@H](O)[C@H](O)[C@@H]1O | – | Activity [2]: 109.9%
33 | CC(=O)N[C@@H]1[C@@H](O)[C@H](O)[C@@H](CO)O[C@H]1SCCCCCCN | 36.3% | –
34 | NCCCCCC(=O)N[C@@H]1O[C@H](CO)[C@@H](O)[C@H](O)[C@@H]1O | 2.6% | –
35 | CNC(=O)NC[C@H]1O[C@@H](SCCCCCCN)[C@@H](O)[C@@H](O)[C@@H]1O | – | Activity [2]: 129%
36 | NCCCCCCS[C@H]1O[C@H](CO)[C@H](O)[C@@H](O)[C@@H]1O | 63.7% | –
37 | NCCCCCCCS[C@H]1O[C@H](CO)[C@@H](O)[C@H](O)[C@@H]1O | 14.8% | –
38 | NCCCCS[C@H]1O[C@H](CO)[C@@H](O)[C@H](O)[C@@H]1O | 0% | –
39 | NCc1ccc(O[C@H]2O[C@H](CO)[C@@H](O)[C@H](O)[C@@H]2O)cc1 | 6.4% | –
40 | NCCCCCCCCS[C@H]1O[C@H](CO)[C@@H](O)[C@H](O)[C@@H]1O | 0% | –
41 | N[C@@H]1O[C@H](CO)[C@@H](O)[C@H](O)[C@@H]1O | 0% | –
42 | NCCCCCCS[C@H]1O[C@H](CO)[C@@H](O)[C@H](O)[C@@H]1O[C@H]1O[C@H](CO)[C@@H](O)[C@H](O)[C@@H]1O | 21.6% | –
43 | NCCCCCCS | 15.5% | –
44 | NCCCCCS[C@H]1O[C@H](CO)[C@@H](O)[C@H](O)[C@@H]1O | 6.1% | –
45 | NCCCCCCCC(=O)N[C@@H]1O[C@H](CO)[C@@H](O)[C@H](O)[C@@H]1O | 22.4% | –
46 | CNCCCCCCS[C@H]1O[C@H](CO)[C@@H](O)[C@H](O)[C@@H]1O | 0% | –
47 | CCCCCCCS[C@H]1O[C@H](CO)[C@@H](O)[C@H](O)[C@@H]1O | 0% | –
